From PubChem BioAssay AID651740 (Broad Institute, 2012)
The whole screen tested about 5,600 compounds, of which about 1,200 (21%) were called active. About 3% were inconclusive and are not listed.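 Rule for the calls: active = mean inhibition above about 95%, with at least 55% of replicates also reaching it (limit read from the data); inconclusive = meets just one of the two conditions; inactive = meets neither condition.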 The list is a sample of the results.

Experiment: inhibitors of intracellular T. cruzi replication, confirmation, NIH3T3 host cells, beta-gal parasites, cherry-pick, set 2 (AID 651740);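 note: plate controls were neutral control median for no effect and positive control median for full effect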
Conditions: T. cruzi beta-gal in NIH3T3, GalScreen luminescence, 90 h; at 2.09 µM; active compounds read high
Summary of the method: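 Test system: beta-gal T. cruzi in mouse NIH/3T3 fibroblasts. Quantity: 5,000 host cells per well. Buffer or medium: DMEM plus 2% fetal bovine serum, 1% PSG. Reagent: 5000 trypomastigotes per well. Timing: 3 h host cell attachment, then ≥90 h compound-parasite co-culture, 60 min GalScreen. Technique: luminescence, GalScreen.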

SMILES	inhibition
COc1ccccc1-c1ccc2c(c1)O[C@H](CN(C)S(=O)(=O)c1ccc(C)cc1)[C@@H](C)CN([C@H](C)CO)S2(=O)=O	91.3% (inactive)
C[C@H]1CN([C@@H](C)CO)C(=O)Cc2cc(NC(=O)Cc3cn(C)c4ccccc34)ccc2O[C@@H]1CN(C)Cc1ccc(C(F)(F)F)cc1	43.7% (inactive)
OC[C@@H]1[C@H](c2ccc(C#CC3CC3)cc2)[C@@H]2CN(CCC(F)(F)F)CCCCN12	78.6% (inactive)
C[C@@H]1CN([C@H](C)CO)C(=O)c2cc(NS(=O)(=O)c3ccc(Cl)cc3)ccc2O[C@@H](C)CCCCO[C@H]1CN(C)Cc1ccccc1	94.6% (inactive)
C[C@@H]1CCCCO[C@H](CN(C)C(=O)NC2CCCCC2)[C@H](C)CN([C@H](C)CO)C(=O)c2cc(NS(=O)(=O)c3ccc(Cl)cc3)ccc2O1	50.5% (inactive)
CCCC#Cc1ccc2c(c1)O[C@H](CN(C)C(=O)CC)[C@@H](C)CN([C@H](C)CO)S2(=O)=O	38.5% (inactive)
COc1ccccc1C#Cc1ccc([C@@H]2[C@H](CO)N3CCCCN(C(=O)C4CCCC4)C[C@@H]23)cc1	98.1% (active)
O=C(Nc1cc(Cl)cc(Cl)c1)N[C@H]1CC[C@@H](CCNS(=O)(=O)c2cccc(F)c2)O[C@H]1CO	2.51% (inactive)
CCC(=O)N1CC[C@@H]2[C@@H](CO)N(C)c3ccc(-c4ccc(F)cc4)cc3[C@@H]21	79.1% (inactive)
COc1cccc(S(=O)(=O)N2CCCCN3[C@H](C2)[C@H](c2ccc(C#CC(C)C)cc2)[C@@H]3CO)c1	103% (active)
C[C@H](CO)N1C[C@H](C)[C@@H](CN(C)C(=O)C2CCCCC2)Oc2cc(-c3ccccc3)ccc2S1(=O)=O	68.2% (inactive)
O=C(Nc1ccc2c(c1)[C@@H]1C[C@H](CC(=O)N3CCOCC3)O[C@@H](CO)[C@@H]1O2)c1ccc2c(c1)OCO2	6.38% (inactive)
Cc1ccc(S(=O)(=O)N(C)C[C@H]2OCCCC[C@H](C)Oc3ccc(NC(=O)Cc4ccccc4)cc3C(=O)N([C@@H](C)CO)C[C@@H]2C)cc1	95% (inactive)
COc1cccc(C#Cc2ccc([C@@H]3[C@H](C#N)N[C@H]3CO)cc2)c1	97.1% (active)
Cc1ccccc1S(=O)(=O)N1CC[C@H]2[C@H](CO)Nc3ccc(-c4cccc(F)c4)cc3[C@H]21	93.1% (inactive)
C[C@@H]1CN([C@H](C)CO)S(=O)(=O)c2ccc(C#CCC3CCCC3)cc2O[C@H]1CN(C)C(=O)CC1CC1	106% (active)
O=C(c1ccncc1)N1CCCCN2[C@H](CO)[C@H](c3ccc(-c4ccccc4)cc3)[C@H]2C1	68.8% (inactive)
Cc1ccc(S(=O)(=O)N(C)C[C@@H]2OCCCC[C@@H](C)Oc3ccc(NS(=O)(=O)c4ccc(F)cc4)cc3C(=O)N([C@H](C)CO)C[C@H]2C)cc1	76.8% (inactive)
C[C@@H]1CN([C@H](C)CO)C(=O)c2cccc(NC(=O)c3ccc(-c4nccs4)cc3)c2O[C@@H]1CN(C)C(=O)Nc1ccc(C(F)(F)F)cc1	53% (inactive)
COc1ccc(S(=O)(=O)N2CCCCN3[C@H](CO)[C@@H](c4ccc(C#CC(C)C)cc4)[C@H]3C2)cc1	79.7% (inactive)

SMILES	inhibition
O=C(Nc1ccc(Cl)cc1)N[C@@H]1CC[C@@H](CCNC(=O)c2ccccc2F)O[C@H]1CO	36.4% (inactive)
COc1ccc(S(=O)(=O)N(C)C[C@H]2OCCCC[C@H](C)Oc3ccc(NS(=O)(=O)c4ccc(F)cc4)cc3C(=O)N([C@@H](C)CO)C[C@@H]2C)cc1	54% (inactive)
C[C@H](CO)N1C[C@H](C)[C@H](CN(C)C(=O)C2CCCCC2)Oc2ncc(C#Cc3cccc(F)c3)cc2C1=O	44.3% (inactive)
COCC#Cc1ccc([C@@H]2[C@H](CO)N3CCCCN(C(=O)CN(C)C)C[C@@H]23)cc1	29.5% (inactive)
C[C@@H]1CN([C@H](C)CO)C(=O)c2cc(NS(=O)(=O)c3cccs3)ccc2O[C@@H](C)CCCCO[C@@H]1CN(C)S(=O)(=O)c1ccc(Cl)cc1	63.6% (inactive)
C[C@@H]1CCCCO[C@H](CN(C)C(=O)Nc2ccc(C(F)(F)F)cc2)[C@H](C)CN([C@H](C)CO)C(=O)c2cc(NC(=O)Nc3ccc(C(F)(F)F)cc3)ccc2O1	115% (active)
C[C@@H]1CN([C@H](C)CO)C(=O)c2cc(NC(=O)Nc3ccc(F)cc3)ccc2O[C@@H](C)CCCCO[C@H]1CN(C)Cc1ccc(Cl)c(Cl)c1	114% (active)
COc1ccc(CN(C)C[C@H]2Oc3ccc(NS(=O)(=O)c4ccc(Cl)cc4)cc3CC(=O)N([C@@H](C)CO)C[C@H]2C)cc1	33.6% (inactive)
N#C[C@H]1[C@@H](c2ccc(C3=CCCCC3)cc2)[C@@H](CO)N1C(=O)NC1CCCCC1	59.4% (inactive)
COc1ccc(-c2ccc3c(c2)[C@@H]2[C@@H](CCN2C(=O)Cc2ccccn2)[C@H](CO)N3C)cc1	84.9% (inactive)
C[C@@H]1CCCCO[C@H](CN(C)Cc2ccccc2)[C@@H](C)CN([C@@H](C)CO)C(=O)c2cc(NC(=O)Nc3ccc(F)cc3)ccc2O1	103% (active)
O=C(c1ccccn1)N1CC[C@@H]2[C@H]1c1cc(-c3ccccc3)ccc1N[C@@H]2CO	110% (active)
C[C@H]1CN([C@@H](C)CO)S(=O)(=O)c2ccc(C#CC3CCCC3)cc2O[C@H]1CN(C)C(=O)Cc1ccncc1	79.4% (inactive)
CCCN(C)C[C@H]1Oc2cc(C#CC3CCCC3)ccc2S(=O)(=O)N([C@H](C)CO)C[C@@H]1C	68.9% (inactive)
CC(C)CC#Cc1ccc2c(c1)O[C@H](CN(C)S(=O)(=O)c1cccc(F)c1)[C@@H](C)CN([C@@H](C)CO)S2(=O)=O	110% (active)
CC(=O)N(C)C[C@H]1Oc2cc(C#CCN(C)C)ccc2S(=O)(=O)N([C@@H](C)CO)C[C@@H]1C	91.3% (inactive)
C[C@@H]1CCCCO[C@H](CN(C)C(=O)Nc2cccc3ccccc23)[C@H](C)CN([C@H](C)CO)C(=O)c2cc(NS(=O)(=O)c3cccs3)ccc2O1	52.6% (inactive)
Cc1cccc(-c2ccc([C@@H]3[C@H](CO)N4CCCCN(C(=O)c5ccc6c(c5)OCO6)C[C@@H]34)cc2)c1	66.9% (inactive)
CCCC#Cc1ccc([C@@H]2[C@@H](C#N)N(C(=O)C3CCCC3)[C@@H]2CO)cc1	73.2% (inactive)
COc1ccccc1C#Cc1ccc([C@@H]2[C@H](CO)N3CCCCN(C(=O)C4CC4)C[C@@H]23)cc1	64.4% (inactive)

SMILES	inhibition
O=C(c1cccc(F)c1)N1CCCCN2[C@H](CO)[C@H](c3ccc(-c4ccncc4)cc3)[C@H]2C1	82% (inactive)
Cc1ccc(-c2ccc3c(c2)O[C@H](CN(C)C)[C@@H](C)CN([C@H](C)CO)S3(=O)=O)cc1	41.9% (inactive)
C[C@H](CO)N1C[C@H](C)[C@@H](CN(C)C(=O)Nc2cc(F)ccc2F)Oc2cc(C#CC3CC3)ccc2S1(=O)=O	51.9% (inactive)
C[C@H](CO)N1C[C@H](C)[C@@H](CN(C)Cc2ccncc2)Oc2cc(Br)ccc2S1(=O)=O	92.7% (inactive)
C[C@@H]1CN([C@H](C)CO)S(=O)(=O)c2ccc(C#CC3CCCC3)cc2O[C@@H]1CN(C)Cc1cccnc1	60.2% (inactive)
C[C@@H]1CN([C@@H](C)CO)C(=O)c2cc(NC(=O)Nc3cccc4ccccc34)ccc2O[C@H]1CN(C)Cc1ccc(Cl)c(Cl)c1	102% (active)
COc1ccc(NC(=O)N(C)C[C@@H]2Oc3c(NC(=O)NC4CCCCC4)cccc3C(=O)N([C@@H](C)CO)C[C@@H]2C)cc1	23.4% (inactive)
C[C@H](CO)N1C[C@H](C)[C@H](CN(C)Cc2ccc(C(F)(F)F)cc2)OCCCC[C@H](C)Oc2ccc(NS(=O)(=O)c3ccc(Cl)cc3)cc2C1=O	104% (active)
COc1ccc(S(=O)(=O)Nc2ccc3c(c2)C(=O)N([C@H](C)CO)C[C@H](C)[C@H](CN(C)Cc2ccc(C(F)(F)F)cc2)O3)cc1	85.4% (inactive)
Cc1cccc(-c2ccc([C@H]3[C@@H](CO)N4CCCCN(Cc5cncnc5)C[C@H]34)cc2)c1	48.1% (inactive)
C[C@@H]1CN([C@H](C)CO)C(=O)c2cccc(NC(=O)c3cnccn3)c2O[C@@H]1CN(C)Cc1ccc(C(=O)Nc2ccccc2N)cc1	82.4% (inactive)
C[C@H](CO)N1C[C@H](C)[C@@H](CN(C)Cc2ccc(C(=O)Nc3ccccc3N)cc2)Oc2c(NC(=O)c3ccc(-c4nccs4)cc3)cccc2C1=O	60.5% (inactive)
CC(C)(C)[S@@](=O)N1Cc2cc(C(=O)NCc3ccc4c(c3)OCO4)nc(-c3cccc(-c4ccccc4)c3)c2[C@H]1CCO	91.6% (inactive)
COc1cccc(S(=O)(=O)Nc2ccc3c(c2)[C@H]2C[C@H](CC(=O)NCc4ccc(Cl)cc4)O[C@H](CO)[C@H]2O3)c1	2.49% (inactive)
CC(C)NC(=O)Nc1ccc2c(c1)C(=O)N([C@@H](C)CO)C[C@H](C)[C@H](CN(C)S(=O)(=O)c1ccc(Cl)cc1)OCCCC[C@H](C)O2	99.7% (active)
C[C@@H]1CN([C@H](C)CO)S(=O)(=O)c2ccc(-c3cccc(F)c3)cc2O[C@H]1CN(C)S(=O)(=O)c1ccc(F)cc1	74.9% (inactive)
CCC(=O)N1CCCCN2[C@H](C1)[C@@H](c1ccc(/C=C/c3ccccc3)cc1)[C@@H]2CO	62.7% (inactive)
CN1c2ccc(-c3ccccc3)cc2[C@@H]2[C@@H](CCN2C(=O)c2ccncc2)[C@@H]1CO	64.5% (inactive)
